High-throughput results deposited in PubChem BioAssay by The Scripps Research Institute Molecular Screening Center.
MC4R antag cAMP: human MC4R antagonism in cAMP assay | P32245 | inhibition, % at 6.5 µM | MC4R-expressing cells, MTII-stimulated cAMP, LANCE TR-FRET | AID 540295 | actives 0.48% (n = 360,000);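 active = inhibition above its plate's cutoff, the mean of tested wells on that plate plus 3 SD, cut at about 29% in these data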
Target sequence (P32245 whole entry, looked up): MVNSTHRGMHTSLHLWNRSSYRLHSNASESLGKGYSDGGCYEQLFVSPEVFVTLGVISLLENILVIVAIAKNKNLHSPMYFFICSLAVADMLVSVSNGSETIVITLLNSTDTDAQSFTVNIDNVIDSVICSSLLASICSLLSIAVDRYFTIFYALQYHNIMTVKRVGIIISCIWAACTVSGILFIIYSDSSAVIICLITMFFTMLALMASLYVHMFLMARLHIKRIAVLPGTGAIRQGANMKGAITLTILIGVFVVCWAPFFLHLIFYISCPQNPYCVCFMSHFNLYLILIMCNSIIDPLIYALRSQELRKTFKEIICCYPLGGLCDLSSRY
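Material – human MC4R-expressing U2OS cells · Repeats – no replicates · Detection – TR-FRET with Eu-cAMP and labeled anti-cAMP, 671 nm · Times – compound 30 min, challenge 1 h, detection 1 h · Compound – single nominal compound dose of 6.5 µM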
NOD2 RIPK2 PPI: NOD2-RIPK2 protein interaction inhibition; CHO BLA complementation NOD2-RIPK2, CCF4 ratio; inhibition, % at 4.98 µM; actives 0.38% (n = 360,000); in the data active = inhibition above about 21%
TLR4-MyD88 BLA: TLR4-MyD88 interaction inhibition in cells; O00206+Q99836; HeLa CL3-4 TLR4/MyD88 BLA complementation, FRET ratio; inhibition, % at 8.4 µM; actives 0.18% (n = 200,000); AID 861; in the data active = inhibition above about 25%
MC4R barr agon: activates human MC4R beta-arrestin recruitment; P32245; U2OS MC4R beta-arrestin complementation, luminescence; percent of melanotan II response, DMSO zero; activation, % at 8.9 µM; actives 0.98% (n = 360,000); AID 540308;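 active = activation above a per-plate cutoff, the mean activation of sample wells on that plate plus 3 SD, cut at about 8% in these data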
TLR9-MyD88 block: blocks human TLR9 binding to MyD88. CHO BLA complementation TLR9-MyD88, CCF4 FRET ratio. actives 0.21% (n = 340,000). inhibition, % at 4.98 µM. Q9NR96+Q99836;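 active = inhibition above the mean over all tested compounds plus 3 SD, cut at about 21% in these data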
MC4R barr conf: human MC4R beta-arrestin agonism confirmation; actives 31% (n = 2,400); shares compounds with MC4R barr agon; U2OS MC4R beta-arrestin recruitment, luminescence; scaled DMSO 0%, Melanotan II 100%; AID 602192; activation, % at 8.9 µM;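 active = mean activation across replicates above the hit cutoff set in the earlier primary screen, cut at about 8% in these data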
MOR-DOR barr ag: counter-screen for MC4R agonists: agonists of mu-delta opioid heterodimer. shares compounds with MC4R barr agon. U2OS PathHunter beta-arrestin, beta-gal luminescence; percent of deltorphin B response, DMSO zero. activation, % at 9.2 µM. actives 5.8% (n = 2,400). AID 602194;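 active = mean activation across replicates exceeds the hit threshold derived in the earlier primary screen, cut at about 18% in these data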
A number is an active result; i = inactive; nt = no result shown; ! = repeats disagree. Shown are actives, neighbours in structure and some others; about 1.8% of the full set was active somewhere.

SMILES	MC4R antag cAMP	NOD2 RIPK2 PPI	TLR4-MyD88 BLA	MC4R barr agon	TLR9-MyD88 block	MC4R barr conf	MOR-DOR barr ag
NC(c1ccccc1)c1csc(NC(=O)Nc2cccc(Cl)c2)n1 (centres undefined)	i	i	nt	12	nt	13	i
CCC(C)c1ccc(OCCn2cc(/C=N/NC(=O)CSc3nnc(C)s3)c3ccccc32)cc1 (centres undefined)	i	i	i	15.7	i	i	i
COC(CNC(=O)c1coc2nc3ccccc3nc12)OC	i	i	nt	i	i	nt	nt
COc1ccc2sc(-c3ccc(N(C)C)cc3)c(C#CC(C)(C)O)c2c1	i	i	nt	i	i	nt	nt
COc1ccc(-n2nnc3c(=O)n(Cc4ccccc4C)cnc32)cc1	i	i	i	i	i	nt	nt
O=C(Nc1ccccc1)C1CCCN1S(=O)(=O)c1ccc(Br)cc1 (centres undefined)	i	i	nt	i	i	nt	nt
COc1ccc(-c2oc3ccccc3c(=O)c2OC(C)=O)cc1	i	i	i	i	i	nt	nt
CC(=O)Nc1ccc(S(=O)(=O)N2CCSc3ccccc32)cc1	i	i	nt	i	i	nt	nt
Cc1ccc(-c2csc(NC(=S)NC(=O)c3cccs3)n2)cc1	i	i	i	i	i	nt	nt
CC(=O)Nc1ccc(S(=O)(=O)NCCC(=O)OCC(=O)c2cccc(Br)c2)cc1	i	i	nt	i	i	nt	nt
COc1ccc2c(Cl)c(C(=O)N/N=C/c3ccc4c(c3)OCO4)sc2c1	i	i	i	12	i	i	i
Cc1cccc(C(=O)OCC(=O)c2ccc3c(c2)OCCO3)c1O	i	i	nt	11	i	i	i
CCc1nc(Nc2cc(OC)ccc2OC)c2oc3ccccc3c2n1	i	i	nt	10	i	i	i
COc1cc(C(=O)OCC(=O)Nc2cc(C)on2)ccc1OCc1ccccc1Cl	i	i	i	18	i	i	i
CCc1cc2c3c([nH]c2cc1S(=O)(=O)NCCCOC)CC(C)(C)CC3=O	i	i	nt	i	i	nt	nt
OC(CNCCc1ccc(C(F)(F)F)cc1)COc1ccc2ccccc2c1 (centres undefined)	i	i	i	11.8	i	9.4	i
CCCCn1c(N)c(N(CC)C(=O)CCc2ccccc2)c(=O)[nH]c1=O	i	i	i	i	i	nt	nt
CCCc1cc(=O)oc2cc(OCC(=O)NCCc3c[nH]c4ccccc34)ccc12	i	i	nt	17	i	14	25
O=C(CSc1nnc(-c2c[nH]c3ccccc23)n1C1CC1)NC1CCS(=O)(=O)C1 (centres undefined)	i	i	nt	i	i	nt	nt
COc1ccc(-c2nc(-c3ccc(NC(=O)c4ccc(Br)o4)cc3)no2)cc1OC	i	i	i	45	i	22	46
CC(C)Oc1ccc(/C=C/C(=O)NCC2COc3ccccc3O2)cc1 (centres undefined)	i	i	nt	10	i	i	i
CC(C)(C)OC(=O)N1CCC(c2c(C(=O)NCC3CCN(C4CCCC4)C3)cnn2-c2ccccc2Cl)CC1 (centres undefined)	i	i	nt	i	i	nt	nt
Cc1cc(OCC(=O)NNC(=O)CCc2ccccc2)ccc1Br	i	i	nt	i	i	nt	nt
CCCc1c(C(=O)N/N=C/c2c(OC)ccc3ccccc23)nnn1-c1nonc1N	i	i	nt	25	i	11	i
COc1ccccc1-c1cc(NC=O)c2ncc(-c3ccc(F)cc3)n2c1	i	i	nt	18	nt	18	i
SMILES	MC4R antag cAMP	NOD2 RIPK2 PPI	TLR4-MyD88 BLA	MC4R barr agon	TLR9-MyD88 block	MC4R barr conf	MOR-DOR barr ag
O=C(CCc1nnc2ccc(N3CCCC3)nn12)Nc1cc(F)ccc1F	i	i	nt	i	i	nt	nt
COc1c(C(=O)Nc2ccc(CN3CCOCC3)cc2)cc2ccccc2c1Br	i	i	nt	i	i	nt	nt
Cn1nc(C(C)(C)C)cc1N1C(=O)CCC1(C)C(=O)NCc1ccccc1 (centres undefined)	nt	i	nt	nt	nt	nt	nt
O=C(NNc1nc(=O)c2cccnc2s1)c1ccccc1O	i	i	i	i	i	nt	nt
CC1CCc2c(sc3ncn4c(SCC(=O)NCc5ccco5)nnc4c23)C1 (centres undefined)	i	i	i	10.0	i	9.9	i
Cc1c(N(C)S(=O)(=O)c2cccc(C(=O)NC(C)C)c2)c(=O)n(-c2ccccc2)n1C	i	i	nt	i	i	nt	nt
Cc1cc(Nc2cccc(Cl)c2Cl)n2ncnc2n1	i	i	nt	i	i	nt	nt
Cc1ccc([N+](=O)[O-])cc1NC(=S)NC(=O)C(C)(C)C	i	i	i	i	i	nt	nt
CNC(=O)/C(C#N)=C/c1ccc(-c2ccc(Cl)cc2)o1	i	i	i	14	i	41	i
CCN(CC)C(=O)COCc1cc(-c2ccc3c(c2)OCO3)on1	i	i	nt	i	i	nt	nt
CCCc1cc(-c2n[nH]c(C)c2-c2ccc(C(=O)OCC)o2)c(O)cc1O	i	i	i	13	i	i	i
CC1CCC(C(C)C)C(OC(=O)Cn2c(-c3ccc(Cl)cc3)[n+](C)c3ccccc32)C1 (centres undefined)	i	i	nt	28	i	i	i
Cc1ccc(-c2nn3c(C)nnc3s2)cc1NC(=O)c1ccc(-c2cccc(Cl)c2)o1	i	i	i	13	i	i	i
O=C(/C=C/Nc1ccccc1F)c1ccc(Br)cc1	i	i	i	i	i	nt	nt
CC1CC=CCC1(CO)CO (centres undefined)	i	i	nt	i	i	nt	nt
CC1(C)Oc2ccc3ccc(=O)oc3c2/C(=C/Nc2ccc(O)cc2)C1=O	i	i	i	11.0	i	23.0	i
CC1(C)OC(=O)C(=CNNc2c(Cl)cc(Cl)cc2Cl)C(=O)O1	i	i	nt	i	i	nt	nt
Oc1c(Br)cc(Br)cc1CNn1cnnc1	i	i	nt	i	i	nt	nt
COc1ccc(Cn2c(SCc3cc(C)ccc3C)nc3cc(OC)c(OC)cc3c2=N)cc1	i	i	i	21	i	i	20
COc1ccc(Cl)cc1-c1cc(C(=O)Nc2ccc(F)cc2)[nH]n1	i	i	nt	16	nt	i	i
C/C(=N/NC(=O)c1ccoc1C)c1cccc(NC(=O)C2CC2)c1	i	i	i	i	i	nt	nt
O=C(NN=Cc1ccccc1Cl)c1cccc2ccccc12	i	i	nt	i	i	nt	nt
O=C(Nc1ccc2c(c1)oc1ccccc12)c1ccc2c(c1)OCO2	i	i	i	i	i	nt	nt
COc1ccc(/C=N/NC(=O)c2sccc2C)c2ccccc12	i	i	nt	19	i	11	i
